Reference: ChEMBL document CHEMBL5303300, “EUbOPEN Chemogenomics Library - Multiplex” (2023)
Several values for one entry are separate records, joined by “and”; a condition that tells them apart may be missing. Identical values can stand only once.

Test system: U2OS
Assay: Multiplex assay against U2OS
Assay type: toxicity, cell-based
Settings: human, number of replicates 2
Summary of the method: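 Values for tubulin, mitochondrial-mass and membrane-permeability phenotypes are per cents of cells with healthy nuclei. These cells were identified by CellPathfinder machine-learning gating of live cells that had been stained at seeding with Hoechst33342, BioTracker Green Microtubule Cytoskeleton Dye, MitoTracker Red and Annexin V Alexa Fluor 680 and imaged on a CQ1 microscope at 37°C and 5% CO2 after compound addition. The gating first set Hoechst high-intensity objects apart from normal cells, then split normal cells into healthy, pyknosed or fragmented nuclei, and pyknosed cells into mitotic or apoptotic.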

[1] = 12 h, 1 µM, compound concentration 1 uM
[2] = 12 h, 10 µM, compound concentration 10 uM
[3] = 24 h, 1 µM, compound concentration 1 uM
[4] = 24 h, 10 µM, compound concentration 10 uM
[5] = 48 h, 1 µM, compound concentration 1 uM
[6] = 48 h, 10 µM, compound concentration 10 uM

CCCN(CCc1cccs1)[C@H]1CCc2c(O)cccc2C1 [ROTIGOTINE]
Population Apoptotic (%) [1]: 46% and 66% | Population Fragmented Nuclei (%) [1]: 6% and 13% | Population Healthy Nuclei (%) [1]: 84% and 76% | Population Hoechst High Intensity Objects (%) [1]: 0% | Population Mitochondria Different-Phenotype (%) [1]: 0% | Population Mitotic Cells (%) [1]: 53% and 33% | Population Normal (%) [1]: 100% | Population Pyknosed Nuclei (%) [1]: 9% and 10% | Population Tubulin-Different-Phenotype (%) [1]: 86% and 34% | Total Cell Count [1]: 30 | Population Apoptotic (%) [2]: 62% and 50% | Population Healthy Nuclei (%) [2]: 84% and 60% | Population Hoechst High Intensity Objects (%) [2]: 0% | Population Membrane Permeable-Phenotype (%) [2]: 4% and 13% | Population Mitochondria Different-Phenotype (%) [2]: 1% and 0% | Population Mitotic Cells (%) [2]: 37% and 50% | Population Normal (%) [2]: 100% | Population Pyknosed Nuclei (%) [2]: 11% and 15% | Population Apoptotic (%) [3]: 57% and 80% | Population Fragmented Nuclei (%) [3]: 1% and 6% | Population Healthy Nuclei (%) [3]: 89% and 82% | Population Hoechst High Intensity Objects (%) [3]: 0% | Population Membrane Permeable-Phenotype (%) [3]: 2% | Population Mitochondria Different-Phenotype (%) [3]: 0% | Population Mitotic Cells (%) [3]: 42% and 20% | Population Normal (%) [3]: 100% | Population Pyknosed Nuclei (%) [3]: 8% and 10% | Population Tubulin-Different-Phenotype (%) [3]: 88% and 39% | Population Apoptotic (%) [4]: 48% and 66% | Population Healthy Nuclei (%) [4]: 83% and 75% | Population Hoechst High Intensity Objects (%) [4]: 0% | Population Membrane Permeable-Phenotype (%) [4]: 0% and 9% | Population Mitochondria Different-Phenotype (%) [4]: 1% and 2% | Population Mitotic Cells (%) [4]: 51% and 33% | Population Normal (%) [4]: 100% | Population Pyknosed Nuclei (%) [4]: 13% and 10% | Population Tubulin-Different-Phenotype (%) [4]: 62% and 46% | Population Apoptotic (%) [5]: 35% and 83% | Population Healthy Nuclei (%) [5]: 90% and 76% | Population Hoechst High Intensity Objects (%) [5]: 0% and 1% | Population Membrane Permeable-Phenotype (%) [5]: 1% and 6% | Population Mitochondria Different-Phenotype (%) [5]: 0% and 4% | Population Normal (%) [5]: 99% and 98% | Population Pyknosed Nuclei (%) [5]: 6% and 9% | Population Tubulin-Different-Phenotype (%) [5]: 93% and 35% | Population Apoptotic (%) [6]: 66% and 57% | Population Fragmented Nuclei (%) [6]: 8% and 2% | Population Healthy Nuclei (%) [6]: 75% and 90% | Population Hoechst High Intensity Objects (%) [6]: 0% | Population Membrane Permeable-Phenotype (%) [6]: 6% and 1% | Population Mitochondria Different-Phenotype (%) [6]: 3% and 0% | Population Mitotic Cells (%) [6]: 33% and 42% | Population Normal (%) [6]: 100% and 99% | Population Pyknosed Nuclei (%) [6]: 15% and 6% | Population Tubulin-Different-Phenotype (%) [6]: 62% and 78%

CC(C)N(CCCCOCC(=O)NS(C)(=O)=O)c1cnc(-c2ccccc2)c(-c2ccccc2)n1 [SELEXIPAG]
Population Apoptotic (%) [1]: 100% and 38% | Population Fragmented Nuclei (%) [1]: 14% and 4% | Population Healthy Nuclei (%) [1]: 76% and 84% | Population Hoechst High Intensity Objects (%) [1]: 0% | Population Membrane Permeable-Phenotype (%) [1]: 0% and 1% | Population Mitochondria Different-Phenotype (%) [1]: 6% and 0% | Population Normal (%) [1]: 100% and 99% | Population Pyknosed Nuclei (%) [1]: 9% and 11% | Population Tubulin-Different-Phenotype (%) [1]: 81% and 85% | Population Apoptotic (%) [2]: 33% and 45% | Population Fragmented Nuclei (%) [2]: 11% and 3% | Population Healthy Nuclei (%) [2]: 82% and 88% | Population Hoechst High Intensity Objects (%) [2]: 0% | Population Membrane Permeable-Phenotype (%) [2]: 2% and 1% | Population Mitochondria Different-Phenotype (%) [2]: 0% | Population Mitotic Cells (%) [2]: 66% and 54% | Population Normal (%) [2]: 100% and 99% | Population Pyknosed Nuclei (%) [2]: 6% and 8% | Population Tubulin-Different-Phenotype (%) [2]: 97% and 87% | Population Apoptotic (%) [3]: 50% and 46% | Population Fragmented Nuclei (%) [3]: 5% and 2% | Population Healthy Nuclei (%) [3]: 88% and 89% | Population Hoechst High Intensity Objects (%) [3]: 0% | Population Membrane Permeable-Phenotype (%) [3]: 3% and 1% | Population Mitochondria Different-Phenotype (%) [3]: 0% | Population Mitotic Cells (%) [3]: 50% and 53% | Population Normal (%) [3]: 100% | Population Pyknosed Nuclei (%) [3]: 5% and 8% | Population Tubulin-Different-Phenotype (%) [3]: 84% and 91% | Population Apoptotic (%) [4]: 75% and 46% | Population Healthy Nuclei (%) [4]: 73% and 89% | Population Hoechst High Intensity Objects (%) [4]: 0% | Population Membrane Permeable-Phenotype (%) [4]: 0% and 1% | Population Mitochondria Different-Phenotype (%) [4]: 0% | Population Mitotic Cells (%) [4]: 25% and 53% | Population Normal (%) [4]: 100% and 99% | Population Pyknosed Nuclei (%) [4]: 6% | Population Tubulin-Different-Phenotype (%) [4]: 100% and 94% | Population Apoptotic (%) [5]: 22% and 50% | Population Healthy Nuclei (%) [5]: 67% and 94% | Population Hoechst High Intensity Objects (%) [5]: 0% | Population Membrane Permeable-Phenotype (%) [5]: 0% and 1% | Population Mitochondria Different-Phenotype (%) [5]: 0% | Population Mitotic Cells (%) [5]: 77% and 50% | Population Normal (%) [5]: 100% | Population Tubulin-Different-Phenotype (%) [5]: 85% and 93% | Population Apoptotic (%) [6]: 36% and 56% | Population Fragmented Nuclei (%) [6]: 6% and 4% | Population Healthy Nuclei (%) [6]: 83% and 90% | Population Hoechst High Intensity Objects (%) [6]: 0% | Population Membrane Permeable-Phenotype (%) [6]: 1% | Population Mitochondria Different-Phenotype (%) [6]: 0% | Population Mitotic Cells (%) [6]: 63% and 43% | Population Normal (%) [6]: 100% and 99% | Population Pyknosed Nuclei (%) [6]: 9% and 4% | Population Tubulin-Different-Phenotype (%) [6]: 97% and 94%

CN[C@@H]1C[C@H]2O[C@@](C)([C@@H]1OC)n1c3ccccc3c3c4c(c5c6ccccc6n2c5c31)C(=O)NC4 [STAUROSPORINE]
Population Apoptotic (%) [2]: 40% and 72% and 59% and 58% | Population Fragmented Nuclei (%) [2]: 50% and 34% and 30% | Population Hoechst High Intensity Objects (%) [2]: 3% and 0% | Population Membrane Permeable-Phenotype (%) [2]: 66% and 53% and 62% and 43% | Population Mitochondria Different-Phenotype (%) [2]: 66% and 53% and 51% and 68% | Population Mitotic Cells (%) [2]: 41% [middle of 4 runs] | Population Normal (%) [2]: 96% and 100% | Population Pyknosed Nuclei (%) [2]: 38% and 46% and 61% and 63% | Population Tubulin-Different-Phenotype (%) [2]: 73% [middle of 4 runs] | Population Apoptotic (%) [4]: 70% and 85% and 89% | Population Fragmented Nuclei (%) [4]: 45% and 26% and 27% and 40% | Population Healthy Nuclei (%) [4]: 5% and 3% and 4% and 8% | Population Hoechst High Intensity Objects (%) [4]: 0% and 1% | Population Mitochondria Different-Phenotype (%) [4]: 100% and 57% and 75% and 80% | Population Mitotic Cells (%) [4]: 30% and 14% and 10% | Population Normal (%) [4]: 100% and 98% | Population Pyknosed Nuclei (%) [4]: 50% and 70% and 68% | Population Tubulin-Different-Phenotype (%) [4]: 100% and 85% and 40% | Population Apoptotic (%) [6]: 86% and 87% and 88% and 91% | Population Healthy Nuclei (%) [6]: 6% and 5% and 4% | Population Hoechst High Intensity Objects (%) [6]: 0% | Population Membrane Permeable-Phenotype (%) [6]: 100% and 90% and 85% | Population Mitochondria Different-Phenotype (%) [6]: 100% and 60% and 71% | Population Mitotic Cells (%) [6]: 13% and 12% and 8% | Population Normal (%) [6]: 100% | Population Pyknosed Nuclei (%) [6]: 60% and 50% and 80% and 73% | Population Tubulin-Different-Phenotype (%) [6]: 100% and 85%
